NRP1-CendR mod: NRP-1/CendR interaction modulation. O14786. FAM-RPARPAR peptide binding to NRP-1, fluorescence polarization. inhibition, % at 25 µM. 0.85% of 360,000 active;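 active = inhibition or corrected inhibition above about 18%, plus a signal ratio from 0.5 to 1.5, limit read from the data, passing the limit was not always enough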
DAGLB inhibitor: diacylglycerol lipase beta (human) inhibition | Q8NCG7 | HEK293T DAGLB membrane lysate, EnzChek fluorogenic substrate | inhibition, % at 5.17 µM | 0.059% of 340,000 active | AID 504411; in the data active = inhibition above about 34%
Target sequence (Q8NCG7 whole entry, looked up): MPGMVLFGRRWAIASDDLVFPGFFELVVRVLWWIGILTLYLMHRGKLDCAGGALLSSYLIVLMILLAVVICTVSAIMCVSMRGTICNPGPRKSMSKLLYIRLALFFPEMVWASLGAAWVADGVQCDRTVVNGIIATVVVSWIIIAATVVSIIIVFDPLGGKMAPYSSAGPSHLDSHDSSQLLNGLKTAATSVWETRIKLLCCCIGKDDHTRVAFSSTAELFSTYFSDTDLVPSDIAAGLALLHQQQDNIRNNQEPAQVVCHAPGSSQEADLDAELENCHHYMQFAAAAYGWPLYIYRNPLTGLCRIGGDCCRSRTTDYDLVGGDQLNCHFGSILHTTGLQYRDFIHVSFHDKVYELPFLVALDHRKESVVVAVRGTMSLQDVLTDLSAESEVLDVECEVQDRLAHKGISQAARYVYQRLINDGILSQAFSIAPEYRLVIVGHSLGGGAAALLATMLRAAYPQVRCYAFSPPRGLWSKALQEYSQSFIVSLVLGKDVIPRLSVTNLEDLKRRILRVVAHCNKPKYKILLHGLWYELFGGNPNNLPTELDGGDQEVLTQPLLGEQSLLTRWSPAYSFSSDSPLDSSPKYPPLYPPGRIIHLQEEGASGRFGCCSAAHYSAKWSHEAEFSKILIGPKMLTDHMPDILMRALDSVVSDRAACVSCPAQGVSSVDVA
CTSL1 counter: counter-screen for PFM18AAP inhibitors: inhibitors of F. hepatica cathepsin L1; inhibition, % at 5.96 µM; AID 1906; recombinant F. hepatica cathepsin L1, Z-Leu-Arg-MCA fluorescence; 0.49% of 300,000 active;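 active = inhibition above the mean of all tested compounds plus 3 SD, set per screening campaign, cut at about 17% in these data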
UCH37 inh: human UCH37 deubiquitinating enzyme inhibition | purified proteasome/UCH37, Ub-AMC cleavage fluorescence | inhibition, % (concentration not given with the values) | 0.33% of 330,000 active;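 active = mean inhibition over replicate wells above about 20%, limit read from the data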
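system = Proteasome-associated human UCH37 deubiquitinase | amount = 0.15 nM proteasome as dispensed | medium = pH 7.4 Tris-HCl (50 mM) with ovalbumin, ATP-MgCl2, DTT | incubation = 30 min preincubation with enzyme, 25 min cleavage at room temperature | detection = AMC fluorescence 355/460 nm | read-out basis = percent inhibition | controls = no-proteasome and no-compound wells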
MT1-MMP act inh: blocks activation of human MT1-MMP | AID 651647 | GFP/RFP ratio change, % at 20 µM | HT1080 RFP-PRO-GFP cells, GFP/RFP ratio fluorescence, overnight; percent of plate control window, DMSO zero | P50281 | 0.061% of 360,000 active;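 active = GFP/RFP ratio change of at least 30% with cell ATP level not reduced by more than half and red fluorescence within 50% of control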
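Test system: HT1080 RFP-PRO-GFP cells; Benchmarks: DMSO and RFP-L50D-GFP cell wells; Timing: cells overnight before dosing, compound overnight, 37 °C, 5% CO2; Compound: one 20 µM compound dose with 1% DMSO; Read-out: GFP/RFP fluorescence ratio.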
A number is an active result; . = inactive; / = no result shown. In the library only some 1.5% were active in any assay of this set; here they are far more common.

SMILES	NRP1-CendR mod	DAGLB inhibitor	CTSL1 counter	UCH37 inh	MT1-MMP act inh
Cc1ccc(NC(=O)CN(C)C(=O)C(C)OC(=O)CNC(=O)c2ccc(Cl)c([N+](=O)[O-])c2)cc1 (stereo not drawn)	.	.	28	.	.
O=C(NN=C1C2CC3CC(C2)CC1C3)c1ccncc1	.	.	.	.	.
C/C(C=NNC(=O)CN1CCN(S(=O)(=O)c2ccc(C)cc2)CC1)=C\c1ccccc1	/	/	/	.	/
COc1ccc(C=NNC(=O)c2ccc(Cn3cc(Br)c([N+](=O)[O-])n3)o2)c(OC)c1C	/	/	/	.	/
Fc1cc(Cl)ccc1Nc1nc(NCc2ccccc2)nc2ccsc12	26.1	/	/	/	.
CCn1cc(C=NNC(=O)C2(C)CC2(Cl)Cl)c(C)n1 (stereo not drawn)	/	/	/	.	/
CCc1ccc(NC(=O)C2CC(=O)N=C(N)S2)cc1 (stereo not drawn)	.	.	.	.	.
Cc1ccc(S(=O)(=O)N/N=C\c2cn(CC(N)=O)c3ccccc23)cc1C	25	.	.	/	.
O=C(NNC(=O)C1CCN(Cc2ccccc2)CC1)c1cccc(Cl)c1	23	.	.	.	.
CN1/C(=C/C(=O)COC(=O)CN2C(=O)C3CC=CCC3C2=O)C(C)(C)c2ccccc21 (stereo not drawn)	.	.	/	.	.
O=C(NC1CCCC1)C(c1ccc(Cl)cc1)N(Cc1ccc(F)cc1)C(=O)CCl (stereo not drawn)	.	.	36	.	.
CCOc1cc(C=NNc2cc(C)nc3ccc(C)cc23)ccc1O	/	/	/	.	/
CCN(CC)c1ccc(C(=O)NN=C(C)c2cccnc2)cc1	/	/	/	.	/
CCCN(CCC)S(=O)(=O)c1ccc(C(=O)Nc2nnc(-c3cc(OC)cc(OC)c3)o2)cc1	25	.	.	.	.
CC1=CC(C)(C)[N+](C)(C)c2ccc(C)cc21	38	.	.	.	.
O=C(CCl)Nc1ccccc1C(=O)Nc1ccc2c(c1)OCO2	.	.	21	.	.
O=C(NN=C/C=C/c1ccco1)c1cnccn1	/	/	/	25	/
O=C(NCCN1CCOCC1)c1ccc2c(c1)N(Cc1ccccc1)C(=O)CS2	.	.	32	.	.
O=C1C=C(Nc2cccc3cccnc23)c2ccccc2C1=O	.	.	20	/	.
O=S(=O)(N=C(c1ccccc1)N1CCOCC1)c1cccs1	/	/	/	.	/
Nc1c(N2CCCC2)cc(Cl)c2nonc12	.	.	94.8	86.7	.
COc1cc([N+](=O)[O-])cc(C=NNC(=O)c2ccc(NC(=O)c3ccc(C)cc3)cc2)c1O	/	/	/	.	/
CC(=NNc1ccc(Cl)c(C(=O)O)c1)c1ccc(N2CCOCC2)cc1	/	/	/	.	/
CC(Oc1ccc2c3c(c(=O)oc2c1)CCC3)C(=O)NC1CCN(Cc2ccccc2)CC1 (stereo not drawn)	18	.	.	.	.
O=C(NN=Cc1ccc(Br)s1)c1ccc([N+](=O)[O-])cc1	/	/	/	.	/
SMILES	NRP1-CendR mod	DAGLB inhibitor	CTSL1 counter	UCH37 inh	MT1-MMP act inh
O=C(NN=Cc1cc([N+](=O)[O-])ccc1O)/C(=C\c1cccs1)NC(=O)c1ccccc1	/	/	/	.	/
C=CCNC(=S)NN=C(C)c1ccc(-n2ccnc2)cc1	/	/	/	.	/
Cc1ccc(C2CC(c3ccc(Cl)cc3)=NNC2=O)cc1 (stereo not drawn)	.	.	.	.	.
O=c1[nH]c(Nc2ccccc2Cl)cc2ccccc12	.	.	.	.	.
COc1ccc(NC(=O)c2cccnc2Cl)c(S(=O)(=O)N2CCOCC2)c1	.	.	.	.	.
O=C(CSCc1ccccc1Br)NN=Cc1ccc2c(c1)OCO2	/	/	/	.	/
NC(=O)C1CCN(C2=C(NS(=O)(=O)c3ccc(Br)cc3)C(=O)c3ccccc3C2=O)CC1	.	.	.	21	.
O=C(O)c1cc(NCc2ccc(F)cc2)ccc1N1CCOCC1	46	.	.	.	.
Cc1cccc(C2=NNC(=O)C(c3ccc(Cl)cc3)C2)c1 (stereo not drawn)	25	.	.	.	.
Oc1c(Br)cc(Br)cc1CNc1cccc2cccnc12	.	.	29	.	.
CCOC(=O)c1c(N=Cc2cccc([N+](=O)[O-])c2O)sc(C)c1C	/	/	/	.	/
COc1ccc(C=Nc2nc3ccccc3n2CCN2CCCCC2)cc1OC	/	/	/	.	/
CN(C)c1ccc(C(CNC(=O)c2ccccc2F)c2c[nH]c3ccccc23)cc1 (stereo not drawn)	.	.	.	26	.

Screens (PubChem)
